High-throughput results as filed in PubChem.
Redox H2O2 prof – compounds producing H2O2 with reducing agent – biochemical, NIH compound library profiling, artefact control for MLSCN library redox annotation, primary screen; DTT-dependent redox cycling H2O2, phenol red/HRP absorbance; 100% = 100 µM peroxide control, 0% = buffer; activation, % at 10 µM; hit rate 0.03% among 200,000; AID 878;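 active = activation of at least 50% relative to the plate's high and low controls in the primary single-dose screen; inactive = activation below 50%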;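 note: compound incubated with DTT at 0.8 mM final as the reducing agent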
thrombin 1536 – thrombin (human) inhibition. P00734. alpha-thrombin, Boc-VPR-AMC fluorogenic substrate cleavage. inhibition, % at 5 µM. hit rate 0.26% among 220,000. AID 1046;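 active = inhibition at or above 40%; inactive = inhibition below 40%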
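System: human alpha-thrombin protein; Compound dosing: one concentration per compound, 5 µM, with 0.2% DMSO; Timing: reaction at room temperature; Technique: AMC fluorescence, 355/460 nm; Controls: enzyme without compound as high, wells lacking enzyme as low.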
FXIIa inh 1536 – blocks human coagulation factor XIIa protease activity. P00748. hit rate 0.3% among 220,000. AID 800. purified FXIIa, Boc-QGR-AMC fluorogenic substrate, 2 h. inhibition, % at 5 µM; in the data active = inhibition above about 40%
KLK5 inh – kallikrein 5 (human) inhibition; inhibition, % at 5 µM; recombinant hK5, fluorogenic AMC substrate cleavage; hit rate 0.59% among 210,000; AID 873;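 active = inhibition of 40% or more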
Target sequence (Q9Y337 67-293 limits assumed): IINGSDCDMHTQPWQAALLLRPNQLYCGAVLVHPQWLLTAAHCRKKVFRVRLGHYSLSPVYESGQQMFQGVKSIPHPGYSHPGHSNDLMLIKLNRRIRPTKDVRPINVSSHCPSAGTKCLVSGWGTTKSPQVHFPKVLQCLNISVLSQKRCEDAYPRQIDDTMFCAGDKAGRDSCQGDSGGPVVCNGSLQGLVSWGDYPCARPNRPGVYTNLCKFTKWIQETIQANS
FXIa inh – blocks human coagulation factor XIa protease activity; purified FXIa, Boc-Glu-Ala-Arg-AMC fluorogenic substrate; AID 798; P03951; hit rate 0.14% among 220,000; inhibition, % at 5 µM;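 active = inhibition of at least 40%; inactive = inhibition below 40%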;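 note: fluorescence of freed AMC excited at 355 nm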
S1P3 antag – antagonists of human S1P3 receptor | Q99500 | CHO S1P3 NFAT-BLA reporter, FRET fluorescence, antagonist mode | inhibition, % at 4.98 µM | hit rate 0.27% among 170,000 | AID 485;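 active = inhibition above the plate cutoff, the mean inhibition of test wells on that plate plus 3 SD, cut at about 28% in these data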;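 note: cells challenged with S1P at its EC80 of 0.8 µM; blue over green emission ratio from cleaved BLA substrate after 4 h stimulation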
Target sequence (Q99500 whole entry, looked up): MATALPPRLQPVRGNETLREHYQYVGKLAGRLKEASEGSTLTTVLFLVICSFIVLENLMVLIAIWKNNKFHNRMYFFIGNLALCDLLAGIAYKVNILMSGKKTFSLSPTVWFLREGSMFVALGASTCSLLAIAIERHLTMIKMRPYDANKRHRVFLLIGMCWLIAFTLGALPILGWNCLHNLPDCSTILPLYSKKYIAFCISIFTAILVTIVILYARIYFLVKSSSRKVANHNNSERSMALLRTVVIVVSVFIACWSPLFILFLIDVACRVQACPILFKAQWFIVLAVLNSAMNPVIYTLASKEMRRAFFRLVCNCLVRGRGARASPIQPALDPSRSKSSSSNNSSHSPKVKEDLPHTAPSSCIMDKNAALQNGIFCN
Hits are given with their value; 0 = inactive; - = no result given. This is a sample that favours compounds with a hit; in the whole collection about 1.2% have one here.

SMILES	Redox H2O2 prof	thrombin 1536	FXIIa inh 1536	KLK5 inh	FXIa inh	S1P3 antag
CCCCOC(=O)Sc1nc2ccccc2o1	0	46	0	0	0	0
COc1ccc(-c2cc3nc4c(c(N5CCC6(CC5)OCCO6)n3n2)CCC4)cc1	0	0	0	0	0	0
Cc1ccc(C)c(NC(=O)c2nnn(Cc3ccccc3C)c2N)c1	0	0	0	0	0	0
CN1CCN(NC(=O)c2cc(Br)ccc2Cl)CC1	0	0	0	0	0	0
CCOC(=O)C1CCCN(C(=O)c2cc3ncc(Br)cn3n2)C1 (stereo not drawn)	0	0	0	48	0	0
COc1ccc(Cl)c(Cn2c(NCc3ccco3)nc3c2c(=O)n(C)c(=O)n3C)c1	0	0	0	0	0	0
S=C(NCCN1CCOCC1)Nc1ccc(Cl)cc1	0	0	0	47	0	0
CCc1ccccc1NC(=O)c1nnn(CC(=O)Nc2cccc(C)c2C)c1N	0	0	0	0	0	0
O=C(CSc1nc2nc[nH]c2c(=O)[nH]1)NC1CCCCC1	0	45.8	0	0	0	0
CCCN1C(=O)C(NC(C)=O)c2ccccc21 (stereo not drawn)	0	0	0	0	0	-
Cc1ccc(CSc2ncnc3c2cnn3-c2ccc(C)cc2)cc1	0	0	41.4	45.0	0	0
CCN(CC)C(=O)c1sc(NC(=O)Cc2ccc(OC)cc2)c(C#N)c1C	0	0	0	0	0	-
CCN(CC)C(=O)CSc1ccccc1N	0	0	0	46.9	0	0
O=C(/C=C/c1cccc(Cl)c1)NCc1ccncc1	0	0	0	47.2	0	0
CCOc1ccc(N/C(=N/c2nc(C)cc(C)n2)NC(C)=O)cc1	-	0	0	0	0	0
CN(C)CCCNc1ncnc2sc(-c3ccccc3)cc12	-	95	0	0	0	0
CCCCC(CCC(=O)Nc1cccc([N+](=O)[O-])c1)C(=O)O (stereo not drawn)	-	0	0	0	0	0
Cc1ccc(C(=O)Nc2ccc(Cl)cn2)cc1S(=O)(=O)N1CCOCC1	0	0	0	41	0	0
O=C(NNc1nc(N2CCOCC2)nc(N2CCOCC2)n1)Nc1ccc(Cl)cc1	0	0	0	0	0	0
Nc1c(-c2ccccc2)c(CSc2nc3ccccc3[nH]2)nn1-c1ccc(Cl)cc1	0	0	0	62	0	0
O=C(O)Cc1ccc(NC(=O)CCN2C(=O)c3ccc([N+](=O)[O-])cc3C2=O)cc1	0	0	100	0	0	0
COC(=O)c1sc(S(=O)(=O)NCCC(=O)O)c(C(=O)OC)c1C	0	0	0	0	0	0
Cc1nonc1OCCNCCNc1ccccc1[N+](=O)[O-]	0	0	0	0	0	0
O=C(CN1CCN(c2ccccc2O)CC1)Nc1ccc2c(c1)CCC2	0	0	0	0	0	0
Cc1ccc2nc(COc3ccc(Cl)cc3)cc(=O)n2c1	0	0	0	0	0	0
SMILES	Redox H2O2 prof	thrombin 1536	FXIIa inh 1536	KLK5 inh	FXIa inh	S1P3 antag
CNc1ccccc(-c2ccc3ccccc3n2)c1=O	0	0	0	0	0	0
N#Cc1c(N)nc2c(c1-c1ccc3c(c1)OCO3)CCc1ccccc1-2	0	0	0	0	0	0
CCOCCc1c(O)nc(SCCOc2ccc(C)c(C)c2)[nH]c1=O	0	0	0	0	0	0
CCOC(=O)c1sc(N=NC2=C(O)CC(C)(C)CC2=O)c(C(=O)OCC)c1C	0	0	0	0	0	0
CC(=O)c1ccc(-n2nncc2-c2ccc([N+](=O)[O-])cc2)cc1	0	0	0	0	0	0
O=C1CC(c2cccs2)c2cc3c(cc2N1)OCO3 (stereo not drawn)	0	0	0	46	0	0
COc1cc2nc(=S)n3[nH]c(COc4ccccc4C)nc3c2cc1OC	0	0	0	44.7	0	0
CC(C)C(=O)Nc1ccc2c(c1)C(=O)NC2=O	0	0	0	0	0	0
CC(Cl)C(=O)c1c[nH]c2ccccc12 (stereo not drawn)	0	0	0	0	0	0
COc1ccc(C(=O)n2nc(-c3ccccc3)nc2N)cc1OC	0	0	0	41	0	0
O=Cc1cn(-c2ccc(F)cc2)c2ccccc12	0	0	0	42	0	0
COc1ccc(OC)c(NC(=O)CN(c2ccc(C)cc2)S(=O)(=O)c2c(C)noc2C)c1	0	0	0	0	0	0
Cc1ccc(S(=O)(=O)N2CCN(C(C(=O)Nc3ccc(F)cc3)c3ccccc3)CC2)cc1 (stereo not drawn)	0	0	0	46	0	0
Cc1ccc(-c2nc3ccccc3[nH]2)s1	0	0	0	0	0	0
O=C(NNC(=O)c1cccnc1)Nc1ccc([N+](=O)[O-])cc1	0	0	0	42	0	0
CCOc1cccc2cc(-c3nnc(-c4ccccc4)o3)c(=O)oc12	-	-	-	-	-	65
COc1ccc(N2CSC3=C(C#N)C(c4cccc(OC)c4OC)CC(=O)N3C2)cc1 (stereo not drawn)	0	0	0	0	0	98.9
Cc1ccc(C(=O)c2cc3c(cc2N)OCCO3)cc1	0	0	0	0	0	0
CC(=O)Nc1sc(C)c(C)c1C(=O)OCC(=O)Nc1cc(S(=O)(=O)N2CCCCC2)ccc1Cl	0	0	0	0	0	0
Cc1c(C(=O)N(Cc2ccccc2)Cc2cccs2)cnn1-c1ccc(Cl)cc1	-	0	107	44	0	0
Cc1cc(NC(=O)/C=C/c2ccccc2)c(C(C)C)cc1O	0	0	0	0	0	0
O=C1c2ccccc2C(=O)N1OS(=O)(=O)c1ccccc1	0	0	76	0	43	0
CC(C)(C)c1cc(C(F)(F)F)nc(SCCCNC(=O)c2ccco2)n1	0	0	0	0	0	58.7
CCc1nnc(NC(=O)Cc2cc(OC)c(OC)c(OC)c2)s1	0	-	0	0	0	0
COC(=O)[C@@H](NC(=O)NC(C)CCc1ccccc1)C(C)C (stereo partly drawn)	0	0	0	0	0	0
SMILES	Redox H2O2 prof	thrombin 1536	FXIIa inh 1536	KLK5 inh	FXIa inh	S1P3 antag
COCC(=O)n1nc(-c2ccccc2)nc1NCc1ccc(F)cc1	0	90	0	0	0	0
Cc1ccc(O)c(-c2cc(-c3ccccc3C)[nH]n2)c1	0	0	0	50	0	0
CC(C)c1ccc(-c2c(C#N)c(N)nc(SCC(=O)N3CCCCCC3)c2C#N)cc1	0	41	0	0	0	-
Cc1ccc(-c2cc(C(F)(F)F)c(C#N)c(SCC(=O)O)n2)cc1	0	0	0	0	0	0
Cc1noc(C)c1CSc1nc2ccccc2c(=O)n1-c1ccc(F)cc1F	0	0	42.9	0	0	0
O=C(CCCN1C(=O)CCC1=O)Nc1ccc(Br)cc1F	0	0	0	61	0	-
Cc1nonc1OC(C)CNCCNc1ccc([N+](=O)[O-])cc1 (stereo not drawn)	-	0	43	0	0	0
COc1ccc(CN2C(=O)c3ccccc3C2C(=O)NCCc2ccccc2)c(OC)c1 (stereo not drawn)	0	0	0	0	0	0
